Test results taken from ChEMBL document CHEMBL4130356, “Design, synthesis and 2D QSAR study of novel pyridine and quinolone hydrazone derivatives as potential antimicrobial and antitubercular agents” (Eur J Med Chem, 2017).
≈ marks a conversion by molar mass, not a printed value. Calls of active or inactive are those of the source. No cut-off for these calls is given here.

Assays:
Escherichia coli [1] = assay: Antimicrobial activity against Escherichia coli RCMB 010052 assessed as diameter of zone inhibition at 100 ug/ml after 24 hrs by agar well diffusion assay; format: functional; details: RCMB 010052, 24 h, read-out: DIZ
In short: (§1)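 Agar well diffusion on nutrient agar plates seeded with the bacterium, using 1 cm wells. Plates were held at 4°C for 1 h for diffusion, then incubated at 37°C. Inhibition zone diameters were measured at 24 h. Ciprofloxacin was the positive control. Run in triplicate, with the mean zone reported.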

Escherichia coli [2] = assay: Antimicrobial activity against Escherichia coli RCMB 010052 after 24 hrs by serial dilution method; format: functional; details: RCMB 010052, 24 h
In short: (§2)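 Serial twofold dilution in microtiter plates starting from a 100 mmol stock in DMSO; final concentrations 125 down to 0.12 […]. Incubated at 37°C and read on a microplate reader after 24 h. Ciprofloxacin was the reference. Run in triplicate, with the average taken. MIC was the lowest concentration inhibiting growth.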

Pseudomonas aeruginosa [3] = assay: microbe, parasite or virus in culture; details: RCMB 010043, 24 h, read-out: DIZ
Pseudomonas aeruginosa [4] = assay: microbe, parasite or virus in culture; details: RCMB 010043, 24 h
Aspergillus fumigatus [5] = assay: Antimicrobial activity against Aspergillus fumigatus RCMB 02568 after 48 hrs by serial dilution method; format: functional; details: RCMB 02568, 48 h
In short: as §2, with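 “28°C” for “37°C”, “48” for “24”, “Amphotericin B” for “Ciprofloxacin”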

Aspergillus fumigatus [6] = assay: Antimicrobial activity against Aspergillus fumigatus RCMB 02568 assessed as diameter of zone inhibition at 100 ug/ml after 48 hrs by agar well diffusion assay; format: functional; details: RCMB 02568, 48 h, read-out: DIZ
In short: (§3)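 Agar well diffusion on malt agar plates seeded with the fungus, using 1 cm wells. Plates were held at 4°C for 1 h for diffusion, then incubated at 28°C. Inhibition zone diameters were measured at 48 h. Amphotericin B was the positive control. Run in triplicate, with the mean zone reported.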

Candida albicans [7] = assay: Antimicrobial activity against Candida albicans RCMB 05036 assessed as diameter of zone inhibition at 100 ug/ml after 48 hrs by agar well diffusion assay; format: functional; details: RCMB 05036, 48 h, read-out: DIZ; in short: as §3
Streptococcus pneumoniae [8] = assay: Antimicrobial activity against Streptococcus pneumoniae RCMB 010010 assessed as diameter of zone inhibition at 100 ug/ml after 24 hrs by agar well diffusion assay; format: functional; details: RCMB 010010, 24 h, read-out: DIZ; in short: as §1
Staphylococcus aureus [9] = assay: Antimicrobial activity against Staphylococcus aureus RCMB 010028 assessed as diameter of zone inhibition at 100 ug/ml after 24 hrs by agar well diffusion assay; format: functional; details: RCMB 010028, 24 h, read-out: DIZ; in short: as §1
Candida albicans [10] = assay: Antimicrobial activity against Candida albicans RCMB 05036 after 48 hrs by serial dilution method; format: functional; details: RCMB 05036, 48 h
In short: as §2, with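 “28°C” for “37°C”, “48” for “24”, “Amphotericin B” for “Ciprofloxacin”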

Streptococcus pneumoniae [11] = assay: Antimicrobial activity against Streptococcus pneumoniae RCMB 010010 after 24 hrs by serial dilution method; format: functional; details: RCMB 010010, 24 h; in short: as §2
Staphylococcus aureus [12] = assay: Antimicrobial activity against Staphylococcus aureus RCMB 010028 after 24 hrs by serial dilution method; format: functional; details: RCMB 010028, 24 h; in short: as §2
[13] = tested on: Mycobacterium tuberculosis; assay: Antimycobacterial activity against Mycobacterium tuberculosis RCMB 010126 clinical isolate after 7 days by MABA; format: functional; details: Mycobacterium tuberculosis, RCMB 010126, 168 h
In short: (§4)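 Inoculum from fresh LJ culture resuspended in 7H9-S broth with casitone, glycerol and OADC, adjusted to McFarland No. 1 and diluted 1:20. Serial two-fold compound dilutions in 7H9-S; isoniazid reference. Incubated 7 days at 37°C in air, then Alamar blue added and incubated overnight. Percent inhibition = 1 − (test well/growth-control mean) × 100; MIC = lowest concentration preventing blue-to-pink change.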

[14] = tested on: Mycobacterium tuberculosis; assay: Antimycobacterial activity against Mycobacterium tuberculosis RCMB 010126 clinical isolate assessed as inhibition zone after 7 days by MABA; format: functional; in short: as §4
WI-38 = assay: Cytotoxicity against human WI38 cells assessed as reduction in cell viability after 24 hrs by crystal violet staining-based colorimetric method; details: WI-38, 24 h
In short: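 WI-38 cells were grown in DMEM with 10% FBS at 37°C and 5% CO2, then seeded at 1×10^4 cells/well. Serial twofold dilutions were added, three wells per concentration. Viability was read by crystal violet stain, solubilised in 30% acetic acid, at 490 nm. Run in triplicate. IC50 was estimated from dose-response plots.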

[15] = Selectivity index, ratio of IC50 for human WI38 cells to MIC for Mycobacterium tuberculosis RCMB 010126 clinical isolate; format: toxicity; details: read-out: Selectivity Index
In short: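 WI-38 human lung fibroblasts grown in DMEM with 10% FBS at 37°C and 5% CO2, seeded at 1×10^4 cells/well, and exposed to serial two-fold dilutions in triplicate. Viability read by crystal violet stain at 490 nm. IC50 taken from dose-response plots. Ratio uses this IC50 against the MABA MIC for M. tuberculosis.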

Escherichia coli [16] = assay: Potency index, ratio of ciprofloxacin MIC to test compound MIC for Escherichia coli RCMB 010052; format: functional
Streptococcus pneumoniae [17] = assay: Potency index, ratio of ampicillin MIC to test compound MIC for Streptococcus pneumoniae RCMB 010010; format: functional
Pseudomonas aeruginosa [18] = details: RCMB 010043, 100 ug/ml
Pseudomonas aeruginosa [19] = details: RCMB 010043

O=C(O)c1cn(C2CC2)c2cc(N3CCNCC3)c(F)cc2c1=O [CIPROFLOXACIN]
zone of inhibition at 100 µg/mL (Escherichia coli [1]): 23.4 mm
MIC (Escherichia coli [2]): 0.98 µg/mL (≈ 2.96 µM)
zone of inhibition at 100 µg/mL (Pseudomonas aeruginosa [3]): 20.6 mm
MIC (Pseudomonas aeruginosa [4]): 1.95 µg/mL (≈ 5.89 µM)

COc1ccc(OC)c(/C=N/NC(=O)c2ccc(-c3ccc(Cl)cc3)nc2C)c1
MIC (Aspergillus fumigatus [5]): 0.98 µg/mL (≈ 2.39 µM)
zone of inhibition at 100 µg/mL (Aspergillus fumigatus [6]): 24.3 mm
zone of inhibition at 100 µg/mL (Candida albicans [7]): 22.5 mm
zone of inhibition at 100 µg/mL (Streptococcus pneumoniae [8]): 24.3 mm
zone of inhibition at 100 µg/mL (Staphylococcus aureus [9]): 22.3 mm
zone of inhibition at 100 µg/mL (Escherichia coli [1]): 24.3 mm
MIC (Candida albicans [10]): 0.98 µg/mL (≈ 2.39 µM)
MIC (Streptococcus pneumoniae [11]): 0.49 µg/mL (≈ 1.2 µM)
MIC (Staphylococcus aureus [12]): 0.98 µg/mL (≈ 2.39 µM)
MIC (Escherichia coli [2]): 0.49 µg/mL (≈ 1.2 µM)
MIC [13]: 0.39 µg/mL (≈ 0.952 µM)
inhibition zone (IZ) [14]: 85.32 mm
IC50 (WI-38): 500 µg/mL (≈ 1220 µM)
selectivity ratio [15]: 1280
Ratio (Escherichia coli [16]): 2
Ratio (Streptococcus pneumoniae [17]): 2
DIZ (Pseudomonas aeruginosa [18]): inactive
MIC (Pseudomonas aeruginosa [19]): inactive
